# Tested on: U2OS
# Assay: Multiplex assay against U2OS
# Assay type: toxicity, cell-based
# Conditions: human
# Procedure, shortened: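 On a CQ1 microscope at 37°C and 5% CO2, live cells were imaged after compound addition. They had been stained at seeding with Hoechst33342, BioTracker Green Microtubule Cytoskeleton Dye, MitoTracker Red and Annexin V Alexa Fluor 680. CellPathfinder machine-learning gating assigned cells to Hoechst high-intensity objects or normal cells, normal cells to healthy, pyknosed or fragmented nuclei, and pyknosed cells to mitotic or apoptotic. Tubulin, mitochondrial-mass and membrane-permeability phenotypes are per cents of healthy-nucleus cells.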
# [1] = 12 h, 1 µM, compound concentration 1 uM, replicate 1
# [2] = 12 h, 1 µM, compound concentration 1 uM, replicate 2
# [3] = 12 h, 10 µM, compound concentration 10 uM, replicate 1
# [4] = 12 h, 10 µM, compound concentration 10 uM, replicate 2
# [5] = 24 h, 1 µM, compound concentration 1 uM, replicate 1
# [6] = 24 h, 1 µM, compound concentration 1 uM, replicate 2
# [7] = 24 h, 10 µM, compound concentration 10 uM, replicate 1
# [8] = 24 h, 10 µM, compound concentration 10 uM, replicate 2
# [9] = 48 h, 1 µM, compound concentration 1 uM, replicate 1
# [10] = 48 h, 1 µM, compound concentration 1 uM, replicate 2
# [11] = 48 h, 10 µM, compound concentration 10 uM, replicate 1
# [12] = 48 h, 10 µM, compound concentration 10 uM, replicate 2
smiles,measurement,setting,value
O=C(CCCc1ccccc1)Nc1nc2ccccc2c(=O)s1,Population Apoptotic (%),[1],92%
same,Population Fragmented Nuclei (%),[1],26%
same,Population Healthy Nuclei (%),[1],64%
same,Population Hoechst High Intensity Objects (%),[1],2%
same,Population Membrane Permeable-Phenotype (%),[1],4%
same,Population Mitochondria Different-Phenotype (%),[1],2%
same,Population Mitotic Cells (%),[1],7%
same,Population Normal (%),[1],97%
same,Population Pyknosed Nuclei (%),[1],9%
same,Population Tubulin-Different-Phenotype (%),[1],1%
same,Total Cell Count,[1],274
same,Population Apoptotic (%),[2],55%
same,Population Fragmented Nuclei (%),[2],17%
same,Population Healthy Nuclei (%),[2],74%
same,Population Hoechst High Intensity Objects (%),[2],0%
same,Population Membrane Permeable-Phenotype (%),[2],7%
same,Population Mitochondria Different-Phenotype (%),[2],3%
same,Population Mitotic Cells (%),[2],44%
same,Population Normal (%),[2],100%
same,Population Pyknosed Nuclei (%),[2],7%
same,Population Tubulin-Different-Phenotype (%),[2],2%
same,Total Cell Count,[2],113
same,Population Apoptotic (%),[3],72%
same,Population Fragmented Nuclei (%),[3],31%
same,Population Healthy Nuclei (%),[3],58%
same,Population Hoechst High Intensity Objects (%),[3],2%
same,Population Membrane Permeable-Phenotype (%),[3],2%
same,Population Mitochondria Different-Phenotype (%),[3],0%
same,Population Mitotic Cells (%),[3],28%
same,Population Normal (%),[3],97%
same,Population Pyknosed Nuclei (%),[3],9%
same,Population Tubulin-Different-Phenotype (%),[3],1%
same,Total Cell Count,[3],270
same,Population Apoptotic (%),[4],100%
same,Population Fragmented Nuclei (%),[4],20%
same,Population Healthy Nuclei (%),[4],67%
same,Population Hoechst High Intensity Objects (%),[4],4%
same,Population Membrane Permeable-Phenotype (%),[4],7%
same,Population Mitochondria Different-Phenotype (%),[4],6%
same,Population Mitotic Cells (%),[4],0%
same,Population Normal (%),[4],95%
same,Population Pyknosed Nuclei (%),[4],11%
same,Population Tubulin-Different-Phenotype (%),[4],6%
same,Total Cell Count,[4],101
same,Population Apoptotic (%),[5],79%
same,Population Fragmented Nuclei (%),[5],22%
same,Population Healthy Nuclei (%),[5],68%
same,Population Hoechst High Intensity Objects (%),[5],1%
same,Population Membrane Permeable-Phenotype (%),[5],4%
same,Population Mitochondria Different-Phenotype (%),[5],2%
same,Population Mitotic Cells (%),[5],20%
same,Population Normal (%),[5],98%
same,Population Pyknosed Nuclei (%),[5],9%
same,Population Tubulin-Different-Phenotype (%),[5],2%
same,Total Cell Count,[5],325
same,Population Apoptotic (%),[6],84%
same,Population Fragmented Nuclei (%),[6],17%
same,Population Healthy Nuclei (%),[6],73%
same,Population Hoechst High Intensity Objects (%),[6],0%
same,Population Membrane Permeable-Phenotype (%),[6],8%
same,Population Mitotic Cells (%),[6],15%
same,Population Normal (%),[6],100%
same,Population Tubulin-Different-Phenotype (%),[6],3%
same,Total Cell Count,[6],141
same,Population Apoptotic (%),[7],86%
same,Population Fragmented Nuclei (%),[7],25%
same,Population Healthy Nuclei (%),[7],65%
same,Population Hoechst High Intensity Objects (%),[7],2%
same,Population Membrane Permeable-Phenotype (%),[7],5%
same,Population Mitochondria Different-Phenotype (%),[7],1%
same,Population Mitotic Cells (%),[7],13%
same,Population Normal (%),[7],97%
same,Population Pyknosed Nuclei (%),[7],9%
same,Population Tubulin-Different-Phenotype (%),[7],4%
same,Total Cell Count,[7],319
same,Population Apoptotic (%),[8],100%
same,Population Fragmented Nuclei (%),[8],19%
same,Population Healthy Nuclei (%),[8],71%
same,Population Hoechst High Intensity Objects (%),[8],1%
same,Population Membrane Permeable-Phenotype (%),[8],8%
same,Population Mitochondria Different-Phenotype (%),[8],2%
same,Population Mitotic Cells (%),[8],0%
same,Population Normal (%),[8],98%
same,Population Tubulin-Different-Phenotype (%),[8],3%
same,Total Cell Count,[8],124
same,Population Apoptotic (%),[9],91%
same,Population Fragmented Nuclei (%),[9],13%
same,Population Healthy Nuclei (%),[9],76%
same,Population Hoechst High Intensity Objects (%),[9],7%
same,Population Membrane Permeable-Phenotype (%),[9],3%
same,Population Mitochondria Different-Phenotype (%),[9],2%
same,Population Mitotic Cells (%),[9],8%
same,Population Normal (%),[9],92%
same,Population Pyknosed Nuclei (%),[9],9%
same,Population Tubulin-Different-Phenotype (%),[9],1%
same,Total Cell Count,[9],394
same,Population Apoptotic (%),[10],87%
same,Population Fragmented Nuclei (%),[10],19%
same,Population Healthy Nuclei (%),[10],71%
same,Population Hoechst High Intensity Objects (%),[10],5%
same,Population Mitochondria Different-Phenotype (%),[10],3%
same,Population Mitotic Cells (%),[10],12%
same,Population Normal (%),[10],94%
same,Population Pyknosed Nuclei (%),[10],8%
same,Population Tubulin-Different-Phenotype (%),[10],6%
same,Total Cell Count,[10],192
same,Population Apoptotic (%),[11],91%
same,Population Fragmented Nuclei (%),[11],20%
same,Population Healthy Nuclei (%),[11],70%
same,Population Hoechst High Intensity Objects (%),[11],2%
same,Population Membrane Permeable-Phenotype (%),[11],5%
same,Population Mitochondria Different-Phenotype (%),[11],0%
same,Population Mitotic Cells (%),[11],8%
same,Population Normal (%),[11],97%
same,Population Pyknosed Nuclei (%),[11],8%
same,Population Tubulin-Different-Phenotype (%),[11],3%
same,Total Cell Count,[11],427
same,Population Apoptotic (%),[12],95%
same,Population Fragmented Nuclei (%),[12],15%
same,Population Healthy Nuclei (%),[12],72%
same,Population Hoechst High Intensity Objects (%),[12],0%
same,Population Membrane Permeable-Phenotype (%),[12],9%
same,Population Mitochondria Different-Phenotype (%),[12],3%
same,Population Mitotic Cells (%),[12],4%
same,Population Normal (%),[12],99%
same,Population Pyknosed Nuclei (%),[12],12%
same,Population Tubulin-Different-Phenotype (%),[12],5%
same,Total Cell Count,[12],175

# Reference: ChEMBL document CHEMBL5058577, “EUbOPEN Chemogenomics Library 2 (Multiplex)” (2022)
